Experimental data: ChEMBL document CHEMBL1155264, “Synthesis of substituted-phenyl-1,2,4-triazol-3-thione analogues with modified D-glucopyranosyl residues and their antiproliferative activities” (Eur J Med Chem, 2009)
pIC50: −log10 of the molar value.

Experiments:
[1] = test system: MCF7; test: Antiproliferative activity against human MCF7 cells after 24 hrs by MTT assay; format: functional, cell-based; conditions: MCF7, 24 h
Outline: (§1)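 Cells plated at 1 × 10⁴ per well and cultured 24 h at 37 °C, 5% CO₂. Medium then replaced with fresh medium containing compound at varying concentrations, five wells per concentration, and incubated 24 h. MTT (5 mg/mL in phosphate buffer pH 7.4) added for 4 h at 37 °C. Absorbance read at 570 nm, blanked on cell-free medium. IC50 is 50% growth inhibition versus untreated control; mean ± SD, n = 3.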

[2] = test system: Bel-7402; test: Antiproliferative activity against human Bel7402 cells after 24 hrs by MTT assay; format: functional, cell-based; conditions: Bel-7402, 24 h; outline: as §1

`COc1cc(/C=N/n2c(-c3ccccc3)n[nH]c2=S)ccc1O` showed a pIC50 [1] of 4.58 and a pIC50 [2] of 4.71.
`CC(=O)OC[C@H]1O[C@@H](n2nc(-c3ccccc3)n(/N=C/c3ccccc3)c2=S)[C@H](OC(C)=O)[C@@H](OC(C)=O)[C@@H]1OC(C)=O` was tested, and the pIC50 [1] was 4.74 and the pIC50 [2] was 4.97.
In the case of `S=c1[nH]nc(-c2ccccc2)n1/N=C/c1ccccc1`, the pIC50 [1] was 4.50 and the pIC50 [2] was 4.65.
`S=c1[nH]nc(-c2ccccc2)n1/N=C/c1ccc(Cl)cc1` gave a pIC50 [1] of 4.52 and a pIC50 [2] of 4.62.
For `Oc1ccc(/C=N/n2c(-c3ccccc3)n[nH]c2=S)cc1`, the pIC50 [1] was 4.52 and the pIC50 [2] was 4.60.
Compound `O=c1[nH]cc(F)c(=O)[nH]1` [FLUOROURACIL] has a pIC50 [1] of 5.37 and a pIC50 [2] of 5.33.
